ChEMBL document CHEMBL1240350, “In vitro activity of CEM-101 against Streptococcus pneumoniae and Streptococcus pyogenes with defined macrolide resistance mechanisms” (Antimicrob Agents Chemother, 2010)
Values after ≈ are worked out from the molar mass of the structure shown.

What was measured:
Format in all cases: functional
[1] = test system: Streptococcus pneumoniae; experiment: Antibacterial activity against penicillin-susceptible Streptococcus pneumoniae after overnight incubation by agar dilution method
Procedure, shortened: (§1)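 Agar dilution on Mueller-Hinton agar supplemented with 5% sheep blood. Inoculum 10^4 CFU/spot, incubated overnight at 35°C in ambient air. Test strains were clinical pneumococcal isolates. S. pneumoniae ATCC 49619 was included as the quality control strain in each run. MIC range, MIC50 and MIC90 were reported for each susceptibility category.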

[2] = test system: Streptococcus pneumoniae; experiment: Antibacterial activity against penicillin-intermediate Streptococcus pneumoniae after overnight incubation by agar dilution method
Procedure, shortened: (§2)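 Agar dilution on Mueller-Hinton agar supplemented with 5% sheep blood, inoculum 10^4 CFU/spot, read after overnight incubation at 35°C in ambient air. Clinical isolates with defined genotypes; S. pneumoniae ATCC 49619 quality control strain included in each run. MIC50/MIC90 are MICs inhibiting 50% and 90% of isolates.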

[3] = test system: Streptococcus pneumoniae; experiment: Antibacterial activity against penicillin-resistant Streptococcus pneumoniae after overnight incubation by agar dilution method; procedure, shortened: as §1
[4] = test system: Streptococcus pneumoniae; experiment: Antibacterial activity against macrolide-susceptible Streptococcus pneumoniae after overnight incubation by agar dilution method
Procedure, shortened: (§3)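 Agar dilution MICs on Mueller-Hinton agar with 5% sheep blood. Inoculum 10^4 CFU/spot, incubated overnight at 35°C in ambient air. Clinical S. pneumoniae or group A streptococcal isolates; resistance genotypes (erm(B), erm(A), mef(A)/mef(E)) were assigned by PCR. S. pneumoniae ATCC 49619 served as QC strain in each run. Range, MIC50 and MIC90 reported per phenotype group.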

[5] = test system: Streptococcus pneumoniae; experiment: Antibacterial activity against Streptococcus pneumoniae harboring erm(B) gene after overnight incubation by agar dilution method
Procedure, shortened: (§4)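 Clinical isolates collected 1998–2008, with macrolide-resistance genes confirmed by PCR. MICs by agar dilution on Mueller-Hinton agar with 5% sheep blood. Inoculum 10^4 CFU/spot, incubated overnight at 35°C in ambient air. S. pneumoniae ATCC 49619 was the quality-control strain in every run.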

[6] = test system: Streptococcus pneumoniae; experiment: Antibacterial activity against Streptococcus pneumoniae harboring mef(A) gene after overnight incubation by agar dilution method; procedure, shortened: as §4
[7] = test system: Streptococcus pneumoniae; experiment: Antibacterial activity against Streptococcus pneumoniae harboring erm(B) and mef(A) gene after overnight incubation by agar dilution method; procedure, shortened: as §4
[8] = test system: Streptococcus pneumoniae; experiment: Antibacterial activity against Streptococcus pneumoniae harboring mutation in L4 ribosomal protein after overnight incubation by agar dilution method; procedure, shortened: as §4
[9] = test system: Streptococcus pneumoniae; experiment: Antibacterial activity against Streptococcus pneumoniae harboring mutation in 23S rRNA after overnight incubation by agar dilution method; procedure, shortened: as §4
[10] = test system: Streptococcus pneumoniae; experiment: Antibacterial activity against quinolone-susceptible Streptococcus pneumoniae after overnight incubation by agar dilution method; procedure, shortened: as §1
[11] = test system: Streptococcus pneumoniae; experiment: Antibacterial activity against quinolone-resistant Streptococcus pneumoniae after overnight incubation by agar dilution method; procedure, shortened: as §1
[12] = test system: Streptococcus pneumoniae; experiment: Antibacterial activity against macrolide-resistant Streptococcus pneumoniae harboring erm(B) gene after overnight incubation by agar dilution method; procedure, shortened: as §3
[13] = test system: Streptococcus pneumoniae; experiment: Antibacterial activity against macrolide-resistant Streptococcus pneumoniae harboring mef(A) gene after overnight incubation by agar dilution method; procedure, shortened: as §3
[14] = test system: Streptococcus pneumoniae; experiment: Antibacterial activity against macrolide-resistant Streptococcus pneumoniae harboring erm(B) and mef(A) gene after overnight incubation by agar dilution method; procedure, shortened: as §3
[15] = test system: Streptococcus pneumoniae; experiment: Antibacterial activity against macrolide-resistant Streptococcus pneumoniae harboring mutation in L4 ribosomal protein after overnight incubation by agar dilution method; procedure, shortened: as §3
[16] = test system: Streptococcus pyogenes; experiment: Antibacterial activity against macrolide-susceptible Streptococcus pyogenes after overnight incubation by agar dilution method; procedure, shortened: as §2
[17] = test system: Streptococcus pyogenes; experiment: Antibacterial activity against Streptococcus pyogenes harboring erm(B) gene after overnight incubation by agar dilution method; procedure, shortened: as §4
[18] = test system: Streptococcus pyogenes; experiment: Antibacterial activity against Streptococcus pyogenes harboring mef(A) gene after overnight incubation by agar dilution method; procedure, shortened: as §4
[19] = test system: Streptococcus pyogenes; experiment: Antibacterial activity against Streptococcus pyogenes harboring erm(A) gene after overnight incubation by agar dilution method; procedure, shortened: as §4
[20] = test system: Streptococcus pyogenes; experiment: Antibacterial activity against Streptococcus pyogenes harboring mutation in L4 ribosomal protein after overnight incubation by agar dilution method; procedure, shortened: as §4
[21] = test system: Streptococcus pyogenes; experiment: Antibacterial activity against macrolide-resistant Streptococcus pyogenes harboring erm(B) gene after overnight incubation by agar dilution method; procedure, shortened: as §3
[22] = test system: Streptococcus pyogenes; experiment: Antibacterial activity against macrolide-resistant Streptococcus pyogenes harboring mef(A) gene after overnight incubation by agar dilution method; procedure, shortened: as §3
[23] = test system: Streptococcus pyogenes; experiment: Antibacterial activity against macrolide-resistant Streptococcus pyogenes harboring erm(A) gene after overnight incubation by agar dilution method; procedure, shortened: as §3
[24] = test system: Streptococcus pneumoniae; experiment: Antibacterial activity against Streptococcus pneumoniae harboring erm(A) gene after overnight incubation by agar dilution method; procedure, shortened: as §4

Compound `C[C@H]1COc2c(N3CCN(C)CC3)c(F)cc3c(=O)c(C(=O)O)cn1c23.C[C@H]1COc2c(N3CCN(C)CC3)c(F)cc3c(=O)c(C(=O)O)cn1c23.O` [LEVOFLOXACIN] has an MIC50 [1] of 1 µg/mL, an MIC90 [1] of 16 µg/mL and an MIC50 [2] of 1 µg/mL. It also gave an MIC90 [2] of 2 µg/mL, an MIC50 [3] of 1 µg/mL and an MIC90 [3] of 2 µg/mL. It also gave an MIC50 [4] of 1 µg/mL, an MIC90 [4] of 16 µg/mL and an MIC50 [5] of 1 µg/mL. For the same compound, the MIC90 [5] was 2 µg/mL, the MIC50 [6] was 1 µg/mL and the MIC90 [6] was 2 µg/mL. It also gave an MIC50 [7] of 1 µg/mL, an MIC90 [7] of 16 µg/mL and an MIC50 [8] of 1 µg/mL. The MIC90 [8] was 2 µg/mL, the MIC [9] was 0.06 µg/mL and the MIC50 [10] was 1 µg/mL. For the same compound, the MIC90 [10] was 2 µg/mL, the MIC50 [11] was 16 µg/mL and the MIC90 [11] was 16 µg/mL. The MIC50 [12] was 1 µg/mL, the MIC90 [12] was 2 µg/mL and the MIC50 [13] was 1 µg/mL. It also gave an MIC90 [13] of 2 µg/mL, an MIC50 [14] of 1 µg/mL and an MIC90 [14] of 16 µg/mL. The MIC50 [15] was 1 µg/mL, the MIC90 [15] was 2 µg/mL and the MIC50 [16] was 0.5 µg/mL. The MIC90 [16] was 0.5 µg/mL, the MIC50 [17] was 0.5 µg/mL and the MIC90 [17] was 1 µg/mL. For the same compound, the MIC50 [18] was 0.5 µg/mL, the MIC90 [18] was 1 µg/mL and the MIC50 [19] was 0.5 µg/mL. It also gave an MIC90 [19] of 1 µg/mL, an MIC [20] of 0.5 µg/mL and an MIC50 [21] of 0.5 µg/mL. For the same compound, the MIC90 [21] was 1 µg/mL, the MIC50 [22] was 0.5 µg/mL and the MIC90 [22] was 1 µg/mL. The MIC50 [23] was 0.5 µg/mL and the MIC90 [23] was 1 µg/mL.
Work on `CC[C@H]1OC(=O)[C@H](C)[C@@H](O[C@H]2C[C@@](C)(OC)[C@@H](O)[C@H](C)O2)[C@H](C)[C@@H](O[C@@H]2O[C@H](C)C[C@H](N(C)C)[C@H]2O)[C@](C)(O)C[C@@H](C)C(=O)[C@H](C)[C@@H](O)[C@]1(C)O` [ERYTHROMYCIN] yielded an MIC50 [1] of 4 µg/mL (≈ 5.45 µM), an MIC90 [1] greater than 64 µg/mL and an MIC50 [2] greater than 64 µg/mL. The MIC90 [2] was greater than 64 µg/mL, the MIC50 [4] was 0.06 µg/mL (≈ 0.0818 µM) and the MIC90 [4] was 0.125 µg/mL (≈ 0.17 µM). For the same compound, the MIC50 [6] was 4 µg/mL (≈ 5.45 µM), the MIC90 [6] was 32 µg/mL (≈ 43.6 µM) and the MIC [24] was 2 µg/mL (≈ 2.73 µM). It also gave an MIC [9] of 8 µg/mL (≈ 10.9 µM), an MIC50 [10] greater than 64 µg/mL and an MIC90 [10] greater than 64 µg/mL. For the same compound, the MIC50 [11] was 0.06 µg/mL (≈ 0.0818 µM), the MIC50 [13] was 4 µg/mL (≈ 5.45 µM) and the MIC90 [13] was 32 µg/mL (≈ 43.6 µM). The MIC50 [16] was 0.06 µg/mL (≈ 0.0818 µM), the MIC90 [16] was 0.125 µg/mL (≈ 0.17 µM) and the MIC50 [17] was greater than 64 µg/mL. It also gave an MIC90 [17] greater than 64 µg/mL, an MIC50 [18] of 16 µg/mL (≈ 21.8 µM) and an MIC90 [18] of 32 µg/mL (≈ 43.6 µM). For the same compound, the MIC50 [19] was 4 µg/mL (≈ 5.45 µM), the MIC90 [19] was greater than 64 µg/mL and the MIC [20] was 2 µg/mL (≈ 2.73 µM). The MIC50 [21] was greater than 64 µg/mL, the MIC90 [21] was greater than 64 µg/mL and the MIC50 [22] was 16 µg/mL (≈ 21.8 µM). For the same compound, the MIC90 [22] was 32 µg/mL (≈ 43.6 µM), the MIC50 [23] was 4 µg/mL (≈ 5.45 µM) and the MIC90 [23] was greater than 64 µg/mL.
